Ki, Ratio Ki and Activity data for 7 molecules are collected here from ChEMBL document CHEMBL4177556, “Novel 5-HT7R antagonists, arylsulfonamide derivatives of (aryloxy)propyl piperidines: Add-on effect to the antidepressant activity of SSRI and DRI, and pro-cognitive profile” (Bioorg Med Chem, 2017).

Activity calls are given as the source filed them.

The term Ki denotes the equilibrium dissociation constant of an inhibitor or competing ligand from its target.

The target in experiment [1] is 5-hydroxytryptamine receptor 7 (Homo sapiens, UniProt P34969). Kind of experiment: Displacement of [3H]-5-CT from human 5-HT7b receptor expressed in HEK293 cells after 1 hr by microbeta counting analysis. It counts as cell-based. A digest of the protocol: (§1)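 Membranes from stably transfected HEK293 or CHO-K1 cells, homogenized, centrifuged twice at 35,000g, with 15 min at 37 °C in between. Receptor-specific Tris-HCl buffers with MgCl2, plus EDTA, pargyline or ascorbate as applicable. Incubated 1 h at 37 °C (5-HT1A at room temperature), filtered, and bound radioactivity counted.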
A general note: In a radioligand displacement assay an active substance lowers the binding of a labelled ligand.

In experiment [2] the target is T1, 5-hydroxytryptamine receptor 1A (Homo sapiens, UniProt P08908).
T1 sequence (P08908 whole entry): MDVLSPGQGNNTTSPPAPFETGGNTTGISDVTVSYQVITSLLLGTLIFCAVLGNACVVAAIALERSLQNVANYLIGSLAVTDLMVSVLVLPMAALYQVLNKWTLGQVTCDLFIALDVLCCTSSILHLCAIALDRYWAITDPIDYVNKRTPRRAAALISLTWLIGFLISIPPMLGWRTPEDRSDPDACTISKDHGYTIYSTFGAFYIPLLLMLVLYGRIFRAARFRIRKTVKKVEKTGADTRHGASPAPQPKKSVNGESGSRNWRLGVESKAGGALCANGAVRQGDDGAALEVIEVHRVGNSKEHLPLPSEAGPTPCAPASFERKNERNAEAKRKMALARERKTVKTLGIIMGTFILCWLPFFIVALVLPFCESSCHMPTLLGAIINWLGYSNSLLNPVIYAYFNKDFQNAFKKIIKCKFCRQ
The experiment in a line: Displacement of [3H]-8-OH-DPAT from human 5-HT1A receptor expressed in HEK293 or CHO-K1 cells after 1 hr by microbeta counting analysis. It counts as cell-based. A digest of the protocol: as §1

For experiment [3], the species on record is Homo sapiens. Kind of experiment: Selectivity ratio of Ki for human 5-HT1A receptor to Ki for human 5-HT7b receptor.
The test system of experiment [4] is Mus musculus. Kind of experiment: Antidepressant-like activity in Swiss albino mouse assessed as decrease in immobility time at 10 mg/kg measured during last 4 mins of 6 mins test by forced swim test relative to control. It is filed as functional. Further details: scale not given: the % may be the effect or the level left. A digest of the protocol: (§2)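 Porsolt swim test in male Swiss albino mice (22–26 g), 7–10 per dose, each used once, run 09:00–14:00 by a blinded observer. Drugs in distilled water, i.p. at 10 ml/kg: escitalopram 30 min before test, others 60 min. Immobility scored during the last 4 min of a 6 min swim at 23–25 °C. One-way ANOVA with Bonferroni vs vehicle.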

In experiment [5] the test system is Mus musculus. Kind of experiment: Antidepressant-like activity in C57BL/6J mouse at 2.5 mg/kg measured during 6 mins session by tail suspension test. It counts as functional, organism-based. Summed up:
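Male C57BL/6J mice (22–26 g), 7–9 per group. Compound in distilled water, i.p. at 10 ml/kg, 60 min before test. Mice suspended by tail from a strain-gauge hook for 6 min. Struggling episodes, average event force and immobility (force below 0.20 N threshold) recorded automatically. One-way ANOVA with Bonferroni; mean ± SEM.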

In experiment [6] the test system is Rattus norvegicus. Kind of experiment: Cognitive enhancement effect in Sprague-Dawley rat memory impairment model assessed as reversal of natural forgetting impairment at 1 mg/kg, ip administered 30 mins prior to test measured after 24 hrs by novel object recognition test. It is filed as functional, organism-based. Summed up: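 Male Sprague–Dawley rats (about 250 g), handled and acclimatized. Habituated to an open field arena (25 lx) for 5 min, 24 h before testing. Two 3-min trials (T1, T2) separated by a 24 h inter-trial interval. Drug given i.p. 30 min before T1. Object exploration video-tracked; discrimination index = (EB−EA)/(EA+EB).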

The subject of experiment [7] is Mus musculus. The experiment in a line: Antidepressant-like activity in Swiss albino mouse assessed as decrease in immobility time at 1.25 mg/kg measured during last 4 mins of 6 mins test by forced swim test relative to control. It is filed as functional. Further details: scale not given: the % may be the effect or the level left. Summed up:
as §2

The subject of experiment [8] is Mus musculus. Kind of experiment: Antidepressant-like activity in Swiss albino mouse assessed as decrease in immobility time at 2.5 mg/kg measured during last 4 mins of 6 mins test by forced swim test relative to control. It counts as functional. Further details: scale not given: the % may be the effect or the level left. Summed up: as §2
The subject of experiment [9] is Mus musculus. Kind of experiment: Antidepressant-like activity in C57BL/6J mouse assessed as decrease in immobility time at 5 to 20 mg/kg measured during 6 mins session by tail suspension test. It counts as functional, organism-based. Summed up: (§3)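 C57BL/6J male mice (22–26 g), 7–9 per group. Escitalopram in distilled water, i.p. at 10 ml/kg, 30 min before test. Tail suspension on a strain gauge for 6 min, scoring fight force, episode count and immobility below a 0.20 N threshold. One-way ANOVA with Bonferroni.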

Experiment [10] relates to Mus musculus. The experiment in a line: Antidepressant-like activity in C57BL/6J mouse assessed as increase in average force of fights at 20 mg/kg measured during 6 mins session by tail suspension test. It counts as functional, organism-based. Summed up: as §3
The subject of experiment [11] is Mus musculus. Kind of experiment: Antidepressant-like activity in Swiss albino mouse assessed as decrease in immobility time at 0.625 mg/kg measured during last 4 mins of 6 mins test by forced swim test. It counts as functional, organism-based. Summed up:
as §2

5-hydroxytryptamine receptor 7, sequence (P34969 whole entry): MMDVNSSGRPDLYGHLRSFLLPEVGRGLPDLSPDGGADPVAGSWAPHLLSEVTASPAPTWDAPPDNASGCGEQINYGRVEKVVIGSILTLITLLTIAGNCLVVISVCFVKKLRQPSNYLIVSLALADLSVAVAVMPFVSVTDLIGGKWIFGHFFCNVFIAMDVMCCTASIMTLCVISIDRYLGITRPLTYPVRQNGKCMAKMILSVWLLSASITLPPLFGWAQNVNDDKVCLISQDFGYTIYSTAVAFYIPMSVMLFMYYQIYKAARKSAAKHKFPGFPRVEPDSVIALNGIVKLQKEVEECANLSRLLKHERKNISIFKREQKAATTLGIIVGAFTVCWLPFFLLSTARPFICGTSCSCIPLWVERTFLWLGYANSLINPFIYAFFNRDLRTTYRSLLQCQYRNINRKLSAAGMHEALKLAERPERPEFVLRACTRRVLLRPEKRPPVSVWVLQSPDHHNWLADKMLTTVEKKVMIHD

In the case of `CC(C)c1ccccc1OCC(O)CN1CCC(NS(=O)(=O)c2cccc(F)c2)CC1` (stereo not drawn), the Ki in [1] amounted to 213 nM; in [2] it was 742 nM. Also, the Ratio Ki in experiment [3] was determined as 4.

On to `O=S(=O)(NC1CCN(CCCOc2ccccc2-c2ccccc2)CC1)c1cccc(Cl)c1`, for which the Ki in [1] amounted to 52 nM; in experiment [2], 1630 nM. Besides, the Ratio Ki in experiment [3] came to 31.

On to `O=S(=O)(NC1CCN(CCCOc2ccccc2-c2ccccc2)CC1)c1ccc(F)cc1`, for which the Ki in experiment [1] worked out at 58 nM; in experiment [2] it was 1840 nM. In addition, in [3], the Ratio Ki is 32.

Consider `CC1CCN(CC[C@H]2CCCN2S(=O)(=O)c2cccc(O)c2)CC1`, for which the Activity in experiment [4] came out at 31%. For the same molecule, the result in [5] and in experiment [6] was Active.

With `CC(C)c1ccccc1OCC(O)CN1CCC(NS(=O)(=O)c2ccc(F)cc2)CC1` (stereo not drawn), the Ki in experiment [1] came out at 104 nM; in experiment [2], 506 nM. Also, in experiment [3], the Ratio Ki worked out at 5.

`CC(C)c1ccccc1OCC(C)N1CCC(NS(=O)(=O)c2cccc(F)c2)CC1` (stereo not drawn): the Ki was found to be 170 nM in experiment [1] and 962 nM in experiment [2]. Also, the Ratio Ki in [3] is 6.

With `CN(C)CCC[C@@]1(c2ccc(F)cc2)OCc2cc(C#N)ccc21` [ESCITALOPRAM], the Activity in [7] came out at 27%; in experiment [8], 34%. In addition, the result in experiment [9] and in experiment [10] was Active. In addition, the outcome in experiment [11] was inactive.
